# PMC3616455 (Molecular Pharmaceutics, 2013)
# Residues, ends and D or L forms follow the SMILES beside them.
# Assays:
# [1] = molecular target: T1, HCMV A143T/A144T protease mutant (Human cytomegalovirus, UniProt P16753, A143T/A144T); assay: Esterase activity toward p-nitrophenol; assay type: biochemical; details: for hydrolysis by HCMV protease (in words): up to 10 min at 30 °C
# T1 sequence (P16753 1-256 A143T/A144T limits assumed): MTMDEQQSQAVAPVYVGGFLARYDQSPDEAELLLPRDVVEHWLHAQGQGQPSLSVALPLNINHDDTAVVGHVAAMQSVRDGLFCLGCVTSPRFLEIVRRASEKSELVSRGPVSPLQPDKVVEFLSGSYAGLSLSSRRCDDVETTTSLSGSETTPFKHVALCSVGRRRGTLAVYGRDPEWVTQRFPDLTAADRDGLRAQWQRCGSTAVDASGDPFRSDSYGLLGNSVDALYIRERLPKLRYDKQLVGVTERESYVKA
# How it was run: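 Catalytic-domain His-tagged A143T/A144T mutant, expressed in E. coli BL21(DE3) and Ni-NTA purified, 10 μg/mL, preincubated 3 min in 100 mM phosphate pH 7.4 with 0.5 M Na2SO4 and 10% glycerol. Boc-Xaa-ONp (50 μM) then added at 30 °C for up to 10 min. p-Nitrophenol release read at 405 nm every 30 s. Boc-Ala-ONp kinetics run in 50 mM Tris pH 7.4.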
# HCMV protease = details: substrate hydrolysis, literature data; cited from earlier work
# [2] = Solubility of the model ester; assay type: physicochemical
# [3] = substrate hydrolysis, 10 μg/mL protease, 50 mM Tris buffer (pH 7.4)
molecule,measurement,setting,value
CC(C)(C)OC(=O)N[C@@H](CCC(N)=O)C(=O)Oc1ccc([N+](=O)[O-])cc1 [Boc-L-Gln-ONp],hydrolysis by HCMV protease (in words),"[1]; 50 μM ester, 10 μg/mL protease",not hydrolyzed
CC(C)(C)OC(=O)NCC(=O)NCC(=O)Oc1ccc([N+](=O)[O-])cc1 [Boc-L-Gly-L-Gly-ONp] (HELM PEPTIDE1{[CC(C)(C)OC(=O)[*:2]].G.G.[O=[N+]([O-])c1ccc(O[*:1])cc1]}$$$$V2.0),hydrolysis by HCMV protease (in words),"[1]; 50 μM ester, 10 μg/mL protease",slower than that of Boc-L-Gly-ONp
CC(C)[C@H](NC(=O)OC(C)(C)C)C(=O)Oc1ccc([N+](=O)[O-])cc1 [Boc-L-Val-ONp],hydrolysis by HCMV protease (in words),"[1]; 50 μM ester, 10 μg/mL protease",not hydrolyzed
CC(C)CC(NC(=O)OC(C)(C)C)C(=O)Oc1ccc([N+](=O)[O-])cc1 [Boc-L-Leu-ONp],hydrolysis by HCMV protease (in words),"[1]; 50 μM ester, 10 μg/mL protease",not hydrolyzed
N-Ac-Tbg-Tbg-Asn(NMe2)-Ala-AMC,Km,HCMV protease,13.2 µM
same,kcat,HCMV protease,0.035 ^b s^–1
CCC(C)C(NC(=O)OC(C)(C)C)C(=O)Oc1ccc([N+](=O)[O-])cc1 [Boc-L-Ile-ONp],hydrolysis by HCMV protease (in words),"[1]; 50 μM ester, 10 μg/mL protease",not hydrolyzed
C[C@H](NC(=O)OC(C)(C)C)C(=O)Oc1ccc([N+](=O)[O-])cc1 [Boc-L-Ala-ONp],specific activity relative to Boc-L-Gly-ONp and Boc-L-Phe-ONp (higher),"[1]; 50 μM ester, 10 μg/mL protease",~5 fold
same,specific activity,"[1]; 50 μM ester, 10 μg/mL protease, 30 °C",190 nmol/min/mg protein
same,affinity relative to N-Ac-Tbg-Tbg-Asn(NMe2)-Ala-AMC (less),[1]; comparison of Km values,about 10 fold
same,turnover rate (kcat) relative to the peptide compound (faster),[1]; comparison of kcat values,10 fold
same,Km,[1]; [3],163 µM
same,kcat,[1]; [3],0.397 s^–1
same,solubility (in words),[2],low solubility
